For ten compounds, Ki and IC50 results are on record in ChEMBL document CHEMBL1152410, “Cytotoxic pentacyclic triterpenoids from Combretum sundaicum and Lantana camara as inhibitors of Bcl-xL/BakBH3 domain peptide interaction” (J Nat Prod, 2009).

Molecules are shown by their SMILES.

For one assay, the target named is Bcl-2-like protein 1 (Homo sapiens, UniProt Q07817). Description: Binding affinity to Bcl-xL by fluorescein-labeled Bak-BH3 peptide competition binding assay. The method, boiled down:
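Fluorescence polarization displacement: test compound competes with fluorescein-labeled Bak BH3-domain peptide for binding to Bcl-xL. Ki is derived as the dissociation constant at equilibrium against this reference ligand. Unlabeled Bak(BH3) peptide and a substituted terphenyl derivative serve as positive controls. Runs are done in duplicate.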

The test system of the next assay is HCT-116. Description: Cytotoxicity against human HCT116 cells. The assay is classed as functional, cell-based. A digest of the protocol: (§1)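 Cell growth-inhibition assay run by a previously published procedure, with Taxotere as the reference compound.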
In another assay the test system is MCF7. Kind of assay: Cytotoxicity against human MCF7 cells. The assay is classed as functional, cell-based. The method, boiled down:
as §1

The next assay concerns KB. Description: Cytotoxicity against human KB cells. It is filed as functional, cell-based. The method, boiled down: as §1
Another assay concerns L1210. Kind of assay: Cytotoxicity against mouse L1210 cells. The assay is classed as functional, cell-based. A digest of the protocol: as §1

Chain of Bcl-2-like protein 1 (Q07817 whole entry): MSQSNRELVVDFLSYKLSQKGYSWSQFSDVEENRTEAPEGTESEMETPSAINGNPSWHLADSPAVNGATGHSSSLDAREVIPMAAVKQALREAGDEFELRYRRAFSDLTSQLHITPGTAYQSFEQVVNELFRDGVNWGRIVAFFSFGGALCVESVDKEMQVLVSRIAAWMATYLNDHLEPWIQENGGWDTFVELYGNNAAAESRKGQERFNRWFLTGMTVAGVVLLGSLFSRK

Regarding `COC(=O)[C@]1(C)CC[C@]2(C)CC[C@]3(C)C(=CC[C@@H]4[C@@]5(C)[C@@H](O[C@@H]6O[C@@H](C)[C@H](O)[C@@H](O)[C@H]6O)C[C@H](O)[C@@](C)(COC(C)=O)[C@@H]5CC[C@]43C)[C@H]2C1`, the Ki at Bcl-2-like protein 1 is > 100 µM. The IC50 with HCT-116 was 0.4 µM; in the assay with MCF7, 0.5 µM; with KB, 0.7 µM.
Regarding `CC(=O)O[C@@]12CO[C@@H]1C[C@H](O)[C@@]1(C)C(=O)[C@H](O)C3=C(C)[C@@H](OC(=O)[C@H](O)[C@@H](NC(=O)OC(C)(C)C)c4ccccc4)C[C@@](O)([C@@H](OC(=O)c4ccccc4)[C@H]21)C3(C)C` [DOCETAXEL], the IC50 stood at 0.0012 µM in the assay with HCT-116, 0.0007 µM in the assay with MCF7 and 0.00015 µM with KB.
Take `CC(=O)OC[C@]1(C)[C@@H](OC(C)=O)C[C@H](O)[C@]2(C)[C@H]3CC=C4[C@H]5C[C@](C)(C(=O)O)CC[C@]5(C)CC[C@@]4(C)[C@]3(C)CC[C@@H]12`: on Bcl-2-like protein 1, the inhibitory constant (Ki) was found to be 17.8 µM. Moreover, the figures for the 50% inhibitory concentration (IC50) in the assay with HCT-116, with MCF7 and with KB were 4.7 µM, 6 µM and 5.4 µM, respectively.
Taken in the same sequence, the figures for `CC(=O)OC[C@]1(C)[C@@H](OC(C)=O)C[C@H](O[C@@H]2O[C@@H](C)[C@H](O)[C@@H](O)[C@H]2O)[C@]2(C)[C@H]3CC=C4[C@H]5C[C@](C)(C(=O)O)CC[C@]5(C)CC[C@@]4(C)[C@]3(C)CC[C@@H]12` were 7.2 µM, 8 µM, 10.5 µM and 8.2 µM.
In the case of `COC(=O)[C@]1(C)CC[C@]2(C)CC[C@]3(C)C(=CC[C@@H]4[C@@]5(C)[C@@H](O)C[C@H](O)[C@@](C)(COC(C)=O)[C@@H]5CC[C@]43C)[C@H]2C1`, the inhibitory constant (Ki) at Bcl-2-like protein 1 was > 100 µM. The results for the concentration for half-maximal inhibition (IC50) with HCT-116, in the assay on MCF7 and with KB were 1.7 µM, 4.6 µM and 2.9 µM, respectively.
Turning to `COC(=O)[C@]1(C)CC[C@]2(C)CC[C@]3(C)C(=CC[C@@H]4[C@@]5(C)[C@@H](O[C@@H]6O[C@@H](C)[C@H](O)[C@@H](O)[C@H]6O)C[C@H](OC(C)=O)[C@@](C)(COC(C)=O)[C@@H]5CC[C@]43C)[C@H]2C1`, the Ki at Bcl-2-like protein 1 was > 100 µM. In addition, the IC50 in the assay on HCT-116 was found to be 0.3 µM; with MCF7 it was 0.6 µM; with KB, 0.9 µM.
`CC(C)=CC(=O)O[C@@H]1CC(C)(C)C[C@@H]2C3=CC[C@@H]4[C@@]5(C)CCC(=O)[C@](C)(CO)[C@@H]5CC[C@@]4(C)[C@]3(C)CC[C@]21C(=O)O` showed an inhibition constant Ki at Bcl-2-like protein 1 of 5.3 µM. Besides, the half-maximal inhibitory concentration (IC50) came out at 11.4 µM in the assay with HCT-116, 12.3 µM in the assay on L1210, 42.5 µM in the assay on MCF7 and 35.5 µM with KB.
On to `CC(C)=CC(=O)O[C@@H]1CC(C)(C)C[C@@H]2C3=CC[C@@H]4[C@@]5(C)CCC(=O)C(C)(C)[C@@H]5CC[C@@]4(C)[C@]3(C)CC[C@]21C(=O)O` [LANTADENE B], for which the inhibition constant (Ki) at Bcl-2-like protein 1 was > 100 µM. The IC50 in the assay on HCT-116 was determined as 11.4 µM; in the assay on L1210, 16.1 µM; with MCF7 it was 44 µM; in the assay on KB, 25.3 µM.
The corresponding values for `C/C=C(/C)C(=O)O[C@@H]1CC(C)(C)C[C@H]2C3=CC[C@@H]4[C@@]5(C)CCC(=O)C(C)(C)[C@@H]5CC[C@@]4(C)[C@]3(C)CC[C@@]12C(=O)O` [LANTADENE A] are > 100 µM, 41.8 µM, 16.3 µM, 44.7 µM and 15.8 µM.
As for `C/C=C(/C)C(=O)O[C@@H]1CC(C)(C)C[C@@H]2C3=CC[C@@H]4[C@@]5(C)CCC(=O)[C@](C)(CO)[C@@H]5CC[C@@]4(C)[C@]3(C)CC[C@]21C(=O)O` [ICTEROGENIN], the Ki on Bcl-2-like protein 1 is 7.6 µM. The IC50 in the assay on HCT-116 amounted to 5.8 µM; in the assay on L1210 it was 6.8 µM; with MCF7, 11.3 µM; with KB it was 15 µM.

Broadly, the Ki is the equilibrium dissociation constant of an inhibitor or competing ligand from its target. Low values mean a stronger hold on the target, high ones a looser hold on the target. What is called IC50 is the concentration at which inhibition is half-maximal. A higher IC50 goes with weaker potency.
